Many of the other results were omitted from the sample, so hits are more common in it than they were.
GAA850 FXN act: increases GAA850 frataxin promoter reporter activity; 360,000 tested, 0.56% active; activation, % at 6 µM; HEK293 lucGAA850 FXN promoter luciferase reporter, 24 h; percent of 10 µM SAHA response;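 active = activation above the average of all compounds screened plus 3 SD, cutoff fixed separately per campaign, cut at about 7.5% in these data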;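 also: 0% = DMSO wells and 100% = 10 µM SAHA wells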
CHOP inh: CHOP inhibition in unfolded protein response; CHO-K1 CHOP-promoter luciferase, tunicamycin-induced, 15-18 h; inhibition, % at 10 µM; 220,000 tested, 3.8% active; AID 2732;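 active = compounds that reduced the stress-induced luciferase reporter signal by more than about 70% of percent inhibition, limit read from the data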;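 also: 0% = tunicamycin plus vehicle and 100% = wells without tunicamycin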
CHOP UPR activ: activators of apoptotic arm of unfolded protein response (CHOP). CHO-CHOP luciferase reporter, UPR activation, luminescence; percent of tunicamycin response over DMSO baseline. activation, % at 10 µM. 330,000 tested, 0.34% active. AID 449763;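 active = at 10 µM dose, activation of 40% or more, normalized to positive control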;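 also: 100% = tunicamycin at 10 µg/mL and 0% = DMSO alone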
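Evaluation: % reporter activation, DMSO baseline versus tunicamycin full activation; System: CHO-CHOP luciferase reporter cell line; Input: 500 cells/well; Incubation: 6 h compound treatment, 37 °C; Measured by: Steady-Glo luciferase luminescence; Dosing: one dose, 10 µM in 0.5% DMSO; Buffer or medium: F12 medium, 10% FBS; Benchmarks: positive tunicamycin 10 µg/mL, negative DMSO alone.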
XBP1 UPR activ: adaptive UPR (XBP1) activation; CHO-XBP1 luciferase reporter, IRE1-XBP1 UPR activation, luminescence; percent of tunicamycin response, DMSO as zero; activation, % at 20 µM; 330,000 tested, 0.33% active; AID 463104;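 active = versus positive control, 20 µM dose yields 30% or more activation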;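 also: 100% = tunicamycin at 10 µg/mL and 0% = DMSO only wells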
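incubation = overnight seeding at 37 °C, 6 h compound treatment at 37 °C | assay system = CHO-XBP1 cells stably carrying IRE1-XBP1-driven luciferase reporter | input = 1000 cells per well | detection = luciferase luminescence | dosing = single point, 20 µM final compound, 1% DMSO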
GAA30 counter: counter-screen for GAA850 frataxin promoter activators: GAA30 promoter activation; shares compounds with GAA850 FXN act; HEK293 lucGAA30 FXN promoter luciferase, 24 h; DMSO = 0%, 5 µM ipriflavone = 100%; activation, % at 6 µM; 1,900 tested, 66% active;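 active = mean activation above the mean of solvent-only control wells plus 3 SD, cut at about 22% in these data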;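 also: counterscreen of GAA850 promoter hits where activity marks nonselective or luminescence artifacts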
FXN GAA850 conf: confirmation of GAA850 frataxin (FXN) promoter activators | shares compounds with GAA850 FXN act | HEK293 lucGAA850 FXN promoter luciferase reporter, 24 h; 100% = activation by SAHA | activation, % at 6 µM | 1,900 tested, 86% active | AID 588351;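 active = mean activation above a set limit taken from the primary screen, cut at about 8% in these data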;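 also: 0% = DMSO wells and 100% = 10 µM SAHA wells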
* = called active by the depositor.

What do the screens show for `COc1ccc(CN(C(=O)CN2C(=O)COc3ccccc32)C2CCCC2)c(OC)c1`?
GAA850 FXN act: -4.8; CHOP inh: 14.0; CHOP UPR activ: -0.3; XBP1 UPR activ: -0.3

How did O=C(COC(=O)Cc1c[nH]c2ccccc12)Nc1cccc(Br)c1 do in these assays?
GAA850 FXN act: 0.6

Results for O=C(N/N=C/c1ccc(O)c([N+](=O)[O-])c1)C1CC1(c1ccccc1)c1ccccc1 (configuration not stated) ?
GAA850 FXN act: 10.0*; CHOP inh: -14.9; CHOP UPR activ: -1.1; XBP1 UPR activ: 9.1; GAA30 counter: 32.4*; FXN GAA850 conf: 18.9*

What do the screens show for `CCOC(=O)C1=C(O)/C(=C/c2ccc(-c3ccccc3C(=O)O)o2)SC1=Nc1ccc(C)cc1`?
GAA850 FXN act: -2.4

What do the screens show for `COc1ccc(NC(=O)Nc2ccc(N3CCOCC3)c3nonc23)c(OC)c1`?
GAA850 FXN act: 1.1; CHOP inh: 30.8; CHOP UPR activ: 0.4; XBP1 UPR activ: 2.6

Results for Cc1ccc2c(c1)N(Cc1ccccc1)C(=O)C(C)O2 (configuration not stated) ?
GAA850 FXN act: 0.8

Results for FC(F)(F)c1cc(-c2ccco2)nc(-n2cnc3ccccc32)n1 ?
GAA850 FXN act: -2.1; CHOP inh: -10.7; CHOP UPR activ: 0.9; XBP1 UPR activ: 10.5

How did CSc1ccccc1NC(=O)CSCc1ccc(Br)cc1 do in these assays?
GAA850 FXN act: 0.8; CHOP inh: 51.3; CHOP UPR activ: -0.7; XBP1 UPR activ: 0.4

How did Oc1ccc(N=Nc2ccc3c(c2)OCCO3)c2cccnc12 do in these assays?
GAA850 FXN act: -11.0; CHOP inh: -0.3; CHOP UPR activ: 8.3; XBP1 UPR activ: -1.8

What do the screens show for `S=C(Nc1ccc(Cl)cc1)c1nc2ccccc2[nH]1`?
GAA850 FXN act: 7.8*; CHOP inh: 8.2; CHOP UPR activ: 5.9; XBP1 UPR activ: 8.4; GAA30 counter: 113.3*; FXN GAA850 conf: 33.2*

How did Cc1ccc(Cl)cc1N1CCN(C(=O)C2CCN(c3nnc(-n4cccc4)s3)CC2)CC1 do in these assays?
GAA850 FXN act: 8.2*; CHOP UPR activ: 1.1; XBP1 UPR activ: -0.5; GAA30 counter: 1.5; FXN GAA850 conf: 3.5

Results for O=c1[nH]c(CSc2ncc(C(F)(F)F)cc2Cl)nc2ccccc12 ?
GAA850 FXN act: 3.4; CHOP inh: -4.5; CHOP UPR activ: 0.8; XBP1 UPR activ: 3.9

What do the screens show for `O=C(CSc1nc2ncccc2[nH]1)Nc1c(F)cc(F)cc1Br`?
GAA850 FXN act: -2.8; CHOP UPR activ: 2.8; XBP1 UPR activ: -3.6

Results for O=C(NCc1cccs1)c1cc(-c2ccc(O)cc2)on1 ?
GAA850 FXN act: 8.9*; CHOP inh: -1.1; CHOP UPR activ: 5.4; XBP1 UPR activ: 1.5; GAA30 counter: 103.0*; FXN GAA850 conf: 32.1*

What do the screens show for `CCOC(=O)c1sc(NC(=O)CN2C(=O)c3cccc4cccc(c34)C2=O)nc1C`?
GAA850 FXN act: -0.3; CHOP inh: 16.4; CHOP UPR activ: 0.2; XBP1 UPR activ: -3.5

What do the screens show for `C=CCn1c(C)cc(C(=O)CN2NS(=O)(=O)c3ccccc3C2=O)c1C`?
GAA850 FXN act: 7.7*; CHOP inh: -27.4; CHOP UPR activ: 2.0; XBP1 UPR activ: -3.4; GAA30 counter: 12.8; FXN GAA850 conf: 31.6*

Results for O=S1(=O)N=C(Nc2ccc(N3CCOCC3)c(Cl)c2)c2ccccc21 ?
GAA850 FXN act: 8.4*; CHOP inh: 4.8; CHOP UPR activ: 4.1; XBP1 UPR activ: 0.5; GAA30 counter: 103.2*; FXN GAA850 conf: 33.7*

Results for CN(C)CCn1c(=O)n(-c2cccc(Cl)c2)c(=O)c2c3c(sc21)CCCCC3 ?
GAA850 FXN act: 13.4*; CHOP inh: 6.7; CHOP UPR activ: -0.4; XBP1 UPR activ: 0.0; GAA30 counter: 21.9*; FXN GAA850 conf: 13.4*

Results for Cc1cc(NC(=O)c2ccc(F)cc2F)n(-c2nc3ccccc3[nH]2)n1 ?
GAA850 FXN act: 1.9; CHOP inh: 17.6; CHOP UPR activ: 5.0; XBP1 UPR activ: 3.4

Results for CCCCNC(=O)C1(C)CCN1C(=O)c1cccc(OC(C)=O)c1C (configuration not stated) ?
GAA850 FXN act: -0.4

What do the screens show for `C=CCSc1nc(N)c(C#N)c(-c2ccccc2)c1C#N`?
GAA850 FXN act: 10.7*; CHOP inh: 55.1; CHOP UPR activ: -1.0; XBP1 UPR activ: 1.3; GAA30 counter: 17.8; FXN GAA850 conf: 17.5*

Results for COc1ccc(CN2C(=O)C(CC(=O)NCC3CCCCC3)CC(C(=O)N(C)C)=C2C)cc1 (configuration not stated) ?
GAA850 FXN act: -0.1

How did CCCC(=O)N1CCN(c2ccc(NC(=O)c3ccc([N+](=O)[O-])o3)cc2Cl)CC1 do in these assays?
GAA850 FXN act: 7.9*; CHOP inh: -62.0; GAA30 counter: 19.6; FXN GAA850 conf: 24.5*

Results for CC(C)(C)C(=O)Cn1ncc(Cl)c(Cl)c1=O ?
GAA850 FXN act: 9.0*; CHOP inh: -68.0; GAA30 counter: 6.1; FXN GAA850 conf: 6.4

What do the screens show for `COc1ccc(C(=O)NCCN(C)C)c2nc3ccccc3cc12`?
GAA850 FXN act: 10.2*; GAA30 counter: -14.0; FXN GAA850 conf: 70.6*

What do the screens show for `Cc1nonc1NC(=O)CSc1nc(C2CCCCC2)nc2ccccc12`?
GAA850 FXN act: -1.9; CHOP inh: -55.2; CHOP UPR activ: 0.0; XBP1 UPR activ: -2.7

What do the screens show for `CCCCNC(=O)c1cc(-c2ccc(OC)cc2)on1`?
GAA850 FXN act: 1.2; CHOP inh: 6.1; CHOP UPR activ: 3.3; XBP1 UPR activ: 3.5

Results for Cc1cc(C)n2cc(CSc3nc4ccccc4s3)nc2n1 ?
GAA850 FXN act: 7.7*; CHOP inh: 42.3; CHOP UPR activ: 5.5; XBP1 UPR activ: 2.6; GAA30 counter: 98.5*; FXN GAA850 conf: 29.7*

Results for O=C(Cn1nc(-c2ccc(N3CCOCC3)c([N+](=O)[O-])c2)c2ccccc2c1=O)N1CCCCC1 ?
GAA850 FXN act: 8.3*; CHOP inh: 50.5; CHOP UPR activ: -1.6; XBP1 UPR activ: 2.9; GAA30 counter: 38.1*; FXN GAA850 conf: 14.2*

What do the screens show for `CC(=O)c1ccc(OC2(C)CCN(CCOc3ccc(C)cc3)C2)cc1` (configuration not stated)?
GAA850 FXN act: -1.1

What do the screens show for `COc1cccc(/C=C/C(=O)c2ccc3c(c2)OCCO3)c1OC`?
GAA850 FXN act: 7.9*; CHOP UPR activ: 6.1; XBP1 UPR activ: -1.1; GAA30 counter: 97.6*; FXN GAA850 conf: 39.4*

Assay outcomes as filed in PubChem.
